Laboratory results published in publication PMC5613298 (Biochemistry and Biophysics Reports, 2016).
Read-outs that look alike come from different tables or passages of the source. Starred links: 1 amine or outer side, 2 acyl side, 3 side chain; linkers in the order of their positions; H or OH if unused. Non-standard residues stand in square brackets, D forms with d. Residues, ends and D or L forms follow the SMILES beside them. Trp(7-aza) = N[C@@H](Cc1c[nH]c2ncccc12)C(=O)O; X1 = O=C([C@H](Cc1n[nH]c2ncccc12)N[*:1])[*:2]

How the values were obtained:
[1] = steady-state absorption and emission spectroscopy, free in solution; format: physicochemical; settings: for λabs: neutral water; for λem, normal / N(1)-H emission: neutral water (peptides: neutral Tris buffer); for λem, second band (N(2)-H emission) / λem, third band (N(7)-H tautomer emission): neutral water / neutral Tris buffer
Method in brief: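 Absorption recorded on a UV-vis spectrophotometer. Emission recorded on a fluorimeter with wavelength-calibrated excitation and emission response. Peptide concentration was set spectrophotometrically from the extinction coefficient of its single Trp or Trp-analogue residue.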

[2] = time-resolved fluorescence; format: physicochemical
Method in brief: (§1)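 Lifetimes measured by time-correlated single-photon counting, with two sources. One used hydrogen-lamp excitation (about 300 ps resolution). The other used 310 nm third-harmonic excitation from 930 nm femtosecond pulses (82 MHz) with a microchannel-plate detector (about 15 ps resolution). Emission was collected at right angles through a 54.7° polarizer. Decays were fitted to sums of exponentials with the instrument response deconvolved.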

[3] = cited from earlier work
[4] = target: T1, bovine brain calmodulin (CaM) (Bos taurus, UniProt P62157); test: CaM binding by fluorescence titration; settings: for increase in CaM binding affinity on replacing Trp: relative to Baa (210±10 pM)
[5] = cited from earlier work; remark: listed apart in the source
[6] = target: T1, bovine brain calmodulin (CaM); test: time-resolved fluorescence; format: binding; settings: peptide-CaM complex, ±0.03 ns uncertainty
Method in brief: as §1

[7] = CD spectrum; format: physicochemical; settings: Fig. S2
[8] = target: T1, bovine brain calmodulin (CaM); test: steady-state emission spectra upon titration with CaM; format: binding; settings: for λem, N(1)-H emission: bound to CaM, pH 7.5 Tris buffer; for environment around Trp analogue upon binding CaM: deduced from steady-state emission; for λabs: in presence of CaM
Method in brief: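 Peptide at 1 µM in 5 mM Tris-HCl, pH 7.5, 1.0 mM CaCl₂, 25 °C. CaM added stepwise to 6 µM final, with 1 min stirring and 10 min equilibration per step. Full emission spectra recorded on a calibrated fluorimeter, corrected for dilution, each an average of three replicates. Peptide and CaM concentrations were set from Trp and Tyr absorption extinction coefficients.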

[9] = free, neutral water, λmon 320 nm, ±0.03 ns uncertainty
[10] = free, neutral water, λmon 550 nm, ±0.03 ns uncertainty
[11] = free, neutral water, λmon not given, ±0.03 ns uncertainty
[12] = free, neutral water, λmon 380 nm
[13] = free, neutral water, λmon 380 nm, ±0.03 ns uncertainty
[14] = free, neutral water, λmon 540 nm, ±0.03 ns uncertainty

For `c1cnc2[nH]ncc2c1` [2,7-diazaindole], the λabs [1] was 295 nm, the “λem, normal / N(1)-H emission” value [1] was 335 nm and the “λem, second band (N(2)-H emission)” value [1] was 370 nm. For the same molecule, the “λem, third band (N(7)-H tautomer emission)” value (from here on “λem, third band”) [1] was 495 nm, the τ [2, 9] was 0.22 ns and the τ ([2]; free, neutral water, λmon 400 nm, ±0.03 ns uncertainty) was 10.10 ns. For the same molecule, the “τ, decay component” value [2, 10] was 1.30 ns and the “τ, rise component” value [2, 10] was 0.21 ns.
With `c1cnc2[nH]ccc2c1` [7-azaindole] the λabs [1] was 288 nm, the “λem, normal / N(1)-H emission” value [1] was 386 nm and the τ [2, 11] was 0.91 ns. For the same molecule, the lifetime ([3]; in DMSO) was 9.3 ns and the lifetime ([3]; in acetonitrile) was 5.7 ns.
In the case of `N[C@@H](Cc1n[nH]c2ncccc12)C(=O)O` [(2,7-aza)Trp, 2,7-diazatryptophan], the “increase in CaM binding affinity on replacing Trp” value [4] is reported as 4.7 times, the λabs [1] is reported as 300 nm and the “λem, normal / N(1)-H emission” value [1] is reported as 340 nm. For the same molecule, the “λem, second band (N(2)-H emission)” value [1] was 380 nm, the “λem, third band” value [1] was 500 nm and the τ [2, 9] was 0.26 ns. For the same molecule, the “percentage of τ component 1” value [2, 12] was 12%, the “percentage of τ component 2” value [2, 12] was 88% and the “τ, component 1” value [2, 13] was 0.27 ns. For the same molecule, the “τ, component 2” value [2, 13] was 10.07 ns, the “τ, decay component” value [2, 14] was 0.58 ns and the “τ, rise component” value [2, 14] was 0.26 ns. For the same molecule, the “N(7)-H tautomer emission” value ([5]; water rich environments) was 500 nm.
For `CC(=O)N[C@@H](CC(C)C)C(=O)N[C@@H](CCCCN)C(=O)N[C@@H](Cc1n[nH]c2ncccc12)C(=O)N[C@@H](CCCCN)C(=O)N[C@@H](CCCCN)C(=O)N[C@@H](CC(C)C)C(=O)N[C@@H](CC(C)C)C(=O)N[C@@H](CCCCN)C(=O)N[C@@H](CC(C)C)C(=O)N[C@@H](CC(C)C)C(=O)N[C@@H](CCCCN)C(=O)N[C@@H](CCCCN)C(=O)N[C@@H](CC(C)C)C(=O)N[C@@H](CC(C)C)C(=O)N[C@@H](CCCCN)C(=O)N[C@@H](CC(C)C)C(=O)NCC(N)=O` [(2,7-aza)Trp-Baa] (Ac-LK[X1]KKLLKLLKKLLKLG-NH2), the Kd [4] was 45 ± 2 pM, the λabs [1] was 300 nm and the “λem, normal / N(1)-H emission” value [1] was 340 nm. For the same molecule, the “λem, second band (N(2)-H emission)” value [1] was 380 nm, the “λem, third band” value [1] was 500 nm and the “τ, N(1)-H emission lifetime” value ([2]; free peptide in water, λmon 330 nm, ±0.03 ns uncertainty) was 0.21 ns. For the same molecule, the “τ, N(1)-H emission lifetime” value ([6]; λmon 330 nm) was 1.10 ns, the “secondary structure by CD” value [7] was “α-helix structure” and the “λem, N(1)-H emission” value ([8]; 1.0 mM CaCl2) was 340 nm. For the same molecule, the “environment around Trp analogue upon binding CaM” value [8] was “water scant environment”, the λabs [8] was 300 nm and the “change of N(1)-H emission at 340 nm upon titration with CaM” value ([8]; pH 7.5 Tris, 1.0 mM CaCl2) was “increase of the N(1)-H emission”.
In the case of `N[C@@H](Cc1c[nH]c2ncccc12)C(=O)O` [(7-aza)Trp, 7-azatryptophan], the “increase in CaM binding affinity on replacing Trp” value [4] is reported as 1.9 times, the λabs [1] is reported as 289 nm and the “λem, normal / N(1)-H emission” value [1] is reported as 400 nm. For the same molecule, the τ [2, 11] was 0.65 ns and the emission maximum ([5]; in tetrahydrofuran) was 350 nm.
With `CC(=O)N[C@@H](CC(C)C)C(=O)N[C@@H](CCCCN)C(=O)N[C@@H](Cc1c[nH]c2ncccc12)C(=O)N[C@@H](CCCCN)C(=O)N[C@@H](CCCCN)C(=O)N[C@@H](CC(C)C)C(=O)N[C@@H](CC(C)C)C(=O)N[C@@H](CCCCN)C(=O)N[C@@H](CC(C)C)C(=O)N[C@@H](CC(C)C)C(=O)N[C@@H](CCCCN)C(=O)N[C@@H](CCCCN)C(=O)N[C@@H](CC(C)C)C(=O)N[C@@H](CC(C)C)C(=O)N[C@@H](CCCCN)C(=O)N[C@@H](CC(C)C)C(=O)NCC(N)=O` [(7-aza)Trp-Baa] (Ac-LK[Trp(7-aza)]KKLLKLLKKLLKLG-NH2) the Kd [4] was 109 ± 5 pM, the λabs [1] was 300 nm and the “λem, normal / N(1)-H emission” value [1] was 400 nm. For the same molecule, the “τ, normal (N(1)-H) emission lifetime” value ([2]; free peptide, neutral Tris buffer, λmon 400 nm, ±0.03 ns uncertainty) was 0.65 ns, the “τ, normal (N(1)-H) emission lifetime” value ([6]; λmon 360 nm (text: 358 nm emission)) was 7.35 ns and the “secondary structure by CD” value [7] was “α-helix structure”. The “λem, N(1)-H emission” value ([8]; 1.0 mM CaCl2) was 358 nm, the “environment around Trp analogue upon binding CaM” value [8] was “less polar environment” and the λabs [8] was 300 nm.
With Ac-LKWKKLLKLLKKLLKLG-NH2 [Baa] the “secondary structure by CD” value [7] was “α-helix structure”.
